This is an account of results in PMC3668520 (FEBS Open Bio, 2013).

For one test, the target named is FLAG-tagged human EBI2 (Homo sapiens, UniProt P32249). Nature of the test: [35S]GTPγS binding to membranes from CHO cells stably expressing EBI2. The format is biochemical. The gist of the method: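 Membranes from CHO Flp-In cells stably expressing M1-FLAG-EBI2 or pcDNA5 (10 μg) were incubated 30 min with ligands and 1 nM [35S]GTPγS. WGA SPA beads (2.8 mg/mL) were then added for 30 min, followed by centrifugation and scintillation counting. Nonspecific binding was defined with 40 μM unlabelled GTPγS. Inhibition was run at 1 nM 7α,25-OHC. Agonist curves were run at 0, 100 nM, 1 μM and 10 μM antagonist. Kd and slope come from Schild regression (x-intercept). Three independent experiments.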

Test [1] has as its system B cells isolated from wt and EBI2-overexpressing C57BL/6 mice. Nature of the test: Ex vivo B cell chemotaxis. The class given is cell-based, mouse. The gist of the method: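 B cells came from wt and EBI2-overexpressing C57BL/6 mice. 7α,25-OHC and/or test compound was placed in the lower chamber, and 200,000 cells went onto 5 μm-pore filters. After 5 h at 37 °C, migrated cells were quantified by CellTiterGlo luminescence. Agonist response is expressed as chemotactic index (four experiments). Inhibition was tested on EBI2-overexpressing cells with 0.1 nM 7α,25-OHC, relative to agonist alone (three experiments).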

In test [2] the test system is FLAG-tagged human EBI2 (ERK1/2 phosphorylation). Nature of the test: ERK1/2 phosphorylation in CHO cells stably expressing EBI2. The class given is cell-based. To be noted: 10 min, read-out: EC50, ERK1/2 activation.
Test [3] relates to FLAG-tagged human EBI2 (p38 phosphorylation). Nature of the test: p38 phosphorylation in CHO cells stably expressing EBI2. The class given is cell-based. To be noted: serum-starved CHO EBI2 cells; ptx-sensitive.
The next test concerns EBI2. Particulars: at 5 μM; ref PubChem BioAssay ID: 651636; cited from earlier work.

Chain of FLAG-tagged human EBI2 (P32249 whole entry): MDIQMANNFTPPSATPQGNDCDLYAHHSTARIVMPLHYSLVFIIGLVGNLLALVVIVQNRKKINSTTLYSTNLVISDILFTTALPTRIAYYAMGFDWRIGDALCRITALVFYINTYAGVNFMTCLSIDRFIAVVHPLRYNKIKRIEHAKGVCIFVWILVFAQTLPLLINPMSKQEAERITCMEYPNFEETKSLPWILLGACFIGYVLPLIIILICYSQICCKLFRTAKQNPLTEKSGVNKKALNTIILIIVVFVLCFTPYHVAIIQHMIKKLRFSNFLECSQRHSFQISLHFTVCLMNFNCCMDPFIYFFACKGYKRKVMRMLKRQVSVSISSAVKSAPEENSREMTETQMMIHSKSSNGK

With `C[C@H](CCCC(C)(C)O)[C@H]1CC[C@H]2[C@@H]3[C@H](O)C=C4C[C@@H](O)CC[C@]4(C)[C@H]3CC[C@]12C` [7α,25-OHC, 7α,25-dihydroxycholesterol], the EC50 on FLAG-tagged human EBI2 amounted to 1 nM; in test [1] (Mus musculus, B-cell, read-out: EC50, chemotaxis) it was 0.1 nM; in test [2], 3 nM. Further, the “Concentration at which chemotaxis peaked” value in test [1] (both wt and EBI2-OE B cells) is given as 1 nM. For the same molecule, the p38 activation result in test [3] is given as “dose-dependently activated”.
Consider `O=C(/C=C/c1ccc(Cl)cc1)N1CCN(c2c(Cl)cccc2[N+](=O)[O-])CC1` [CID: 5804570], for which the “Suppression of 7α,25-OHC-induced β-arrestin recruitment” value in the test with EBI2 is “best compound”.
